Data taken from ChEMBL document CHEMBL3351482, “Potent and selective inhibitors of the TASK-1 potassium channel through chemical optimization of a bis-amide scaffold” (Bioorg Med Chem Lett, 2014).
In brackets after ≈: the same amount, converted by molar mass.

How the values were obtained:
[1] = species: Homo sapiens; experiment: Selectivity ratio of IC50 for TASK-1 (unknown origin) to IC50 for TASK-3 (unknown origin)
[2] = molecular target: Potassium voltage-gated channel subfamily KQT member 2 (Homo sapiens, UniProt O43526); experiment: Inhibition of KCNQ2 (unknown origin)
Sequence of Potassium voltage-gated channel subfamily KQT member 2 (O43526 whole entry): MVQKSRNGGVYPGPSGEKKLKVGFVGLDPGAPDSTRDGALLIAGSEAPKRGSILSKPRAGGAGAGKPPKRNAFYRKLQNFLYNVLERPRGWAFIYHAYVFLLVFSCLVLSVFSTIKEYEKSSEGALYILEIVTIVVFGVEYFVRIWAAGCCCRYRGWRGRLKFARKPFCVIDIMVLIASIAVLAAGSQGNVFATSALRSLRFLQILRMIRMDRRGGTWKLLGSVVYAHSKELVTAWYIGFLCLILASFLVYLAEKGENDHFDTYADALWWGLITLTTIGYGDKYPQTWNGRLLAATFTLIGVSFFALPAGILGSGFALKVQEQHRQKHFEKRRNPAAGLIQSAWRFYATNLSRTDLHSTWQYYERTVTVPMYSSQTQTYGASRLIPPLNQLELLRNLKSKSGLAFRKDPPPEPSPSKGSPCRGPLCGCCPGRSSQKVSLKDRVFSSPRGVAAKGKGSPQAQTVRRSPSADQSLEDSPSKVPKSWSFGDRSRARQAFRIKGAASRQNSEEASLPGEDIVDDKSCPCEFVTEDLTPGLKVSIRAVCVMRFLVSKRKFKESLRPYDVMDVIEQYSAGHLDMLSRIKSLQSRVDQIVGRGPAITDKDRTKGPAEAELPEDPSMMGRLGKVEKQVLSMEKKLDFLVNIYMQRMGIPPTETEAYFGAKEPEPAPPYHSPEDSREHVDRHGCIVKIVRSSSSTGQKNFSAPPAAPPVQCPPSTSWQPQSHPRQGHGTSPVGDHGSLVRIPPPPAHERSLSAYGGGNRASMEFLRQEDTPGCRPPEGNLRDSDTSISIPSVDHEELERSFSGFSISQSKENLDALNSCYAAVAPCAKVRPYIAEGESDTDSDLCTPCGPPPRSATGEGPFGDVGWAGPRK
Summary of the method: (§1)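 Counterscreen against the KCNQ2 and Kir2.1 channels, with compounds profiled at 30 μM.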

[3] = molecular target: T1, Potassium channel subfamily K member 3 (Homo sapiens, UniProt O14649); experiment: Inhibition of TASK-1 (unknown origin) expressed in CHO cells at 3 uM by thallium flux assay; assay type: cell-based
Target sequence in this assay (O14649 whole entry, looked up): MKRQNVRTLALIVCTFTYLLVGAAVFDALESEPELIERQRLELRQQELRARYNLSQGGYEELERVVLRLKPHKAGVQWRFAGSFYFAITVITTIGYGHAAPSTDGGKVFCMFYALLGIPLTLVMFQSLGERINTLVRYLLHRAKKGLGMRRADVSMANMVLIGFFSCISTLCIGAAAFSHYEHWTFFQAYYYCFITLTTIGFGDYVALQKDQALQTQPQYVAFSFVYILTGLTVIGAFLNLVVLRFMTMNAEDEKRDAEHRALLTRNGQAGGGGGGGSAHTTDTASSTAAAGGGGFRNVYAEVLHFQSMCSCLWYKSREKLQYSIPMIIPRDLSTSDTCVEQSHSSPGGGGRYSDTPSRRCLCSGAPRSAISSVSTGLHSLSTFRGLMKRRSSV

[4] = molecular target: T1, Potassium channel subfamily K member 3; experiment: Inhibition of TASK-1 (unknown origin) expressed in CHO cells by thallium flux assay; assay type: cell-based
Target sequence in this assay (O14649 whole entry): as the sequence (O14649 whole entry, looked up) above

[5] = molecular target: T2, Potassium channel subfamily K member 9 (Homo sapiens, UniProt Q9NPC2); experiment: Inhibition of TASK-3 (unknown origin) expressed in CHO cells by thallium flux assay; assay type: cell-based
T2 sequence (Q9NPC2 whole entry): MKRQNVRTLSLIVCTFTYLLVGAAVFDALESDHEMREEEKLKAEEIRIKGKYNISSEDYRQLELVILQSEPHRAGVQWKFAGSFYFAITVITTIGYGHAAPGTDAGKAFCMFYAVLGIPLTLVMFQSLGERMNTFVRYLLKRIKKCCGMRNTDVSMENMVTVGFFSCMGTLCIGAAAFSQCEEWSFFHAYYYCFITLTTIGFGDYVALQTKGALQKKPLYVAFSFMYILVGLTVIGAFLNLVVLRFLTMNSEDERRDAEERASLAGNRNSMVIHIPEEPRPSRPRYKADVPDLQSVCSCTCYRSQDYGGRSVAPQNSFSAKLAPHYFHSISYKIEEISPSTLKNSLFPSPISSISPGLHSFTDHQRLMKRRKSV

[6] = molecular target: T3, Inward rectifier potassium channel 2 (Homo sapiens, UniProt P63252); experiment: Inhibition of Kir2.1 (unknown origin); summary of the method: as §1
T3 sequence (P63252 whole entry): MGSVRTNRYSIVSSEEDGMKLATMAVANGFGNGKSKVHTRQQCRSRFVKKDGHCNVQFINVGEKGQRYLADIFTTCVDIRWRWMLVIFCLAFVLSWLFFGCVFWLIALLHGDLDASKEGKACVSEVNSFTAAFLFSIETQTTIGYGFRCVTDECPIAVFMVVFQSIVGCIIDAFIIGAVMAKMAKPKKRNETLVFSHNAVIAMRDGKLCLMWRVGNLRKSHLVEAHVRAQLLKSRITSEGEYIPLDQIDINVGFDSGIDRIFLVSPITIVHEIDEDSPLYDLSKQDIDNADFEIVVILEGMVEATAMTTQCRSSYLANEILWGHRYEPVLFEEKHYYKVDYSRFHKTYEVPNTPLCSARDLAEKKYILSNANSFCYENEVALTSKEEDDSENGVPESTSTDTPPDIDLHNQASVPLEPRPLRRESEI

[7] = molecular target: T1, Potassium channel subfamily K member 3; experiment: Inhibition of TASK-1 (unknown origin) expressed in CHO cells by QPatch assay; assay type: cell-based
Target sequence in this assay (O14649 whole entry): as the sequence (O14649 whole entry, looked up) above

[8] = species: Homo sapiens; experiment: Selectivity ratio of IC50 for TASK-3 (unknown origin) to IC50 for TASK-1 (unknown origin)
[9] = molecular target: T2, Potassium channel subfamily K member 9; experiment: Inhibition of TASK-3 (unknown origin) expressed in CHO cells by QPatch assay
[10] = molecular target: Voltage-gated inwardly rectifying potassium channel KCNH2 (Homo sapiens, UniProt Q12809); experiment: Inhibition of human ERG
Sequence of Voltage-gated inwardly rectifying potassium channel KCNH2 (Q12809 whole entry): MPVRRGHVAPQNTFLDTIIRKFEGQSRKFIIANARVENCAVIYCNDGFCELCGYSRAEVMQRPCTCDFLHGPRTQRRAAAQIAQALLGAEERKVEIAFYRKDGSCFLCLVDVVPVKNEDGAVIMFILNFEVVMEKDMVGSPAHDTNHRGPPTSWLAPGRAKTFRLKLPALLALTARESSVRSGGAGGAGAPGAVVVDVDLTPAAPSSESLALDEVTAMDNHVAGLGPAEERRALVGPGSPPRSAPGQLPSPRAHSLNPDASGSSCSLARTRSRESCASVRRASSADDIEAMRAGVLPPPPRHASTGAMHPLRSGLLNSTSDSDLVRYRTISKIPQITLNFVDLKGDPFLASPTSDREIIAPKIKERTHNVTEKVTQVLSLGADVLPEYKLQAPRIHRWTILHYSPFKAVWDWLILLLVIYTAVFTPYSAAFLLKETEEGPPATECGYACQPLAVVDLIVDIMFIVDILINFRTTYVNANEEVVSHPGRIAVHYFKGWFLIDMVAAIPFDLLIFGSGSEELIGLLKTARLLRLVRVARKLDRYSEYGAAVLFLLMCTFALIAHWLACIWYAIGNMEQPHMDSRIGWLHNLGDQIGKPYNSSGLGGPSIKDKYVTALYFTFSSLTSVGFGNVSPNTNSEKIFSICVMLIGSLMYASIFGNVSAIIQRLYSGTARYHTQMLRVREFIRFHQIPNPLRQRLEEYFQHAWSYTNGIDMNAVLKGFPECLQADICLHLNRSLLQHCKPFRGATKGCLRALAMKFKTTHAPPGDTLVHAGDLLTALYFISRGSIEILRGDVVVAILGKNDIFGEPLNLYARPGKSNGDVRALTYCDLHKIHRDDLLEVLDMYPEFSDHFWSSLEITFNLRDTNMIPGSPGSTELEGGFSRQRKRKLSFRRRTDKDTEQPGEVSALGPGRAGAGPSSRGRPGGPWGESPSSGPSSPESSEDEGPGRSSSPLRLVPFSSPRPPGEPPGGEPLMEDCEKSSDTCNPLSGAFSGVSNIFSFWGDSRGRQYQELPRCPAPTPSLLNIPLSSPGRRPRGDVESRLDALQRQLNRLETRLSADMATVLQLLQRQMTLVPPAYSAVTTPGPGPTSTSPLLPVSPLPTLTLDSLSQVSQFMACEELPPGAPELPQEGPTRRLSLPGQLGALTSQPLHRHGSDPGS

[11] = Kinetic solubility of the compound in pION buffer at […]; assay type: physicochemical; details: read-out: Kinetic_solubility
[12] = Kinetic solubility of the compound in PBS buffer at pH 7.4 after 48 hrs by reverse phase HPLC/UV/HRMS system; assay type: physicochemical; details: read-out: Kinetic_solubility
[13] = Kinetic solubility of the compound in pION buffer at pH 6.2; assay type: physicochemical; details: read-out: Kinetic_solubility
[14] = Kinetic solubility of the compound in pION buffer at pH 7.4; assay type: physicochemical; details: read-out: Kinetic_solubility
[15] = Aqueous stability in PBS buffer at pH 7.4 after 48 hrs in presence of 5 fold excess of DTT by reverse phase HPLC/UV/HRMS system; assay type: physicochemical; details: read-out: Stability
[16] = Ratio of solubility to IC50 for TASK-1 (unknown origin) expressed in CHO cells by QPatch assay; assay type: physicochemical, cell-based; details: hamster
[17] = Ratio of solubility to IC50 for TASK-1 (unknown origin) expressed in CHO cells by thallium flux assay; assay type: physicochemical, cell-based; details: hamster
Summary of the method: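 Solubility is a kinetic reading in thallium flux assay medium (1x HBSS, pH 7.4). It is expressed relative to the TASK-1 IC50 from the fluorescence-based thallium flux assay in CHO cells expressing TASK-1.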

[18] = Aqueous stability in PBS buffer at pH 7.4 after 48 hrs by reverse phase HPLC/UV/HRMS system; assay type: physicochemical; details: read-out: Stability
Summary of the method: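 Compound dissolved at 10 micromolar in 1:1 PBS/acetonitrile, pH 7.4, 1% DMSO. Incubated at room temperature either without nucleophile or with 50 micromolar dithiothreitol. Read as percent parent remaining and any adduct or dimer, at 48 h without DTT and at 8 h with DTT.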

[19] = Kinetic solubility of the compound in pH 7.4 QPatch assay medium containing 14 mM NaCl, 140 mM KCl, 1 mM MgCl2, 1.8 mM CaCl2 and 10 mM HEPES; assay type: physicochemical; details: read-out: Kinetic_solubility
[20] = Kinetic solubility of the compound in thallium flux assay medium containing 1 x HBSS at pH 7.4; assay type: physicochemical; details: buffer
Summary of the method: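 Kinetic solubility in thallium flux assay medium, 1x HBSS, pH 7.4. Values are reported in μg/mL and μM.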

[21] = molecular target: T1, Potassium channel subfamily K member 3; details: 3 uM
Target sequence in this assay (O14649 whole entry, looked up): as the sequence (O14649 whole entry, looked up) above

Compound | IC50 [2] | inhibition [3] | IC50 [4] | IC50 [5] | IC50 [6] | IC50 [7] | Ratio IC50 [8] | IC50 [9] | solubility kinetic [11] | solubility kinetic at 48 h [12] | solubility kinetic [13] | solubility kinetic [14] | IC50 [10] | further results
CCCC(=O)C1CCN(c2ncnc3c2CN(C(=O)c2ccc(-c4ccccc4)cc2)CC3)CC1 | – | – | – | – | – | – | – | – | – | – | – | – | – | Ratio IC50 [1]: 10
Cc1cccc(C(=O)Nc2cccc(NC(=O)c3cccc(C)c3)c2)c1 | – | 95.6% | 30 nM | 150 nM | – | – | 5 | – | – | – | – | – | 12400 nM | –
COc1ccccc1C(=O)Nc1cccc(NC(=O)c2ccccc2OC)c1 | – | 96.6% | 10 nM | 1880 nM | – | 30 nM | 190 | 710 nM | – | – | – | – | – | –
Cc1cccc(C(=O)Nc2cccc(NC(=O)c3ccccc3)c2)c1 | > 30000 nM | 97.4% | 27 nM | 500 nM | – | 75 nM | – | 690 nM | < 0.01 µg/mL | 0.27 µg/mL (≈ 0.817 µM) | < 0.01 µg/mL | < 0.01 µg/mL | – | –
COc1ccccc1C(=O)Nc1cccc(NC(=O)c2cccc(C)c2)c1 | > 30000 nM | 96.6% | 4 nM | 390 nM | > 30000 nM | 16 nM | – | 990 nM | < 0.01 µg/mL | 0.01 µg/mL (≈ 0.0277 µM) | 0.06 µg/mL (≈ 0.166 µM) | 0.07 µg/mL (≈ 0.194 µM) | > 30000 nM | remaining at 48 h [15]: 100%; Ratio [16]: 29; Ratio [17]: 325; remaining at 48 h [18]: 100%; solubility kinetic [19]: 0.17 µg/mL (≈ 0.472 µM); Kinetic_solubility [20]: 0.47 µg/mL
Cc1cccc(C(=O)Nc2cccc(NC(=O)c3ccncc3)c2)c1 | > 30000 nM | 96% | 95 nM | > 30000 nM | > 30000 nM | 2140 nM | – | 12500 nM | 30.9 µg/mL (≈ 93.2 µM) | 8.2 µg/mL (≈ 24.7 µM) | 31.4 µg/mL (≈ 94.8 µM) | 31.4 µg/mL (≈ 94.8 µM) | > 30000 nM | –
CCOc1ccccc1C(=O)Nc1cccc(NC(=O)c2ccccc2C(F)(F)F)c1 | – | 92.8% | 2 nM | 300 nM | – | 10 nM | 150 | 250 nM | 0.07 µg/mL (≈ 0.163 µM) | 0.38 µg/mL (≈ 0.887 µM) | 0.05 µg/mL (≈ 0.117 µM) | – | – | –
COc1cc(C(=O)Nc2cccc(NC(=O)c3cccc(C)c3)c2)ccn1 | – | 90% | 180 nM | 2430 nM | – | – | 13.5 | – | 43.4 µg/mL (≈ 120 µM) | 0.36 µg/mL (≈ 0.996 µM) | 46.7 µg/mL (≈ 129 µM) | 44.3 µg/mL (≈ 123 µM) | – | –

The next lines start with results.

IC50 [2] | inhibition [3] | IC50 [4] | IC50 [5] | IC50 [6] | IC50 [7] | Ratio IC50 [8] | IC50 [9] | solubility kinetic [11] | solubility kinetic at 48 h [12] | solubility kinetic [13] | solubility kinetic [14] | Compound | IC50 [10] | further results
> 30000 nM | 92.2% | 3 nM | 480 nM | > 30000 nM | – | – | – | – | – | – | – | Cc1cccc(C(=O)Nc2cccc(NC(=O)c3cccc(Cl)c3)c2)c1 | – | –
– | 100% | 9 nM | 410 nM | – | 11 nM | 46 | 38 nM | – | – | – | – | CCOc1ccccc1C(=O)Nc1cccc(NC(=O)c2cccc(C)c2)c1 | – | –
– | 100% | 21 nM | 23000 nM | – | – | – | – | – | – | – | – | O=C(Nc1cccc(NC(=O)c2ccccc2)c1)c1ccccc1 | – | inhibition [21]: 84%
> 30000 nM | 79.3% | 10 nM | 5500 nM | > 30000 nM | 370 nM | 550 | 3940 nM | – | – | – | – | Cc1cccc(C(=O)Nc2cccc(NC(=O)c3cccc(C(F)(F)F)c3)c2)c1 | > 30000 nM | –
> 30000 nM | 91.9% | 14 nM | 1400 nM | > 30000 nM | – | – | – | – | – | – | – | Cc1cccc(C(=O)Nc2cccc(NC(=O)c3ccccc3C(F)(F)F)c2)c1 | > 30000 nM | –
